Source: ChEMBL document CHEMBL3120154, “2-[N-Alkyl(R-phenyl)-aminomethyl]-3-phenyl-7-trifluoromethylquinoxalines as anticancer agents inhibitors of folate enzymes” (Eur J Med Chem, 2014)

Key:
Format in all cases: functional
A498 = assay: Cytotoxicity against human A498 cells at 10^-6 M after 48 hrs by SRB assay; conditions: A498, 48 h, read-out: GI
Procedure, shortened: (§1)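 Run by NCI on its 60-line human tumor cell panel, after a three-cell-line prescreen. Cells were exposed to drug for 48 h over a 5-log range: 100, 10, 1, 0.1 and 0.01 micromolar. Growth was estimated by sulforhodamine B (SRB) protein staining. Percent growth inhibition (I%) was recorded at each concentration relative to untreated control cells.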

COLO 205 = assay: Cytotoxicity against human COLO205 cells at 10^-5 M after 48 hrs by SRB assay; conditions: COLO 205, 48 h, read-out: GI; procedure, shortened: as §1
NCI-H23 [1] = assay: Cytotoxicity against human NCI-H23 cells at 10^-6 M after 48 hrs by SRB assay; conditions: NCI-H23, 48 h, read-out: GI
Procedure, shortened: (§2)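 Run in the NCI 60-cell-line screen after a three-line prescreen. Cells got a 48 h drug exposure; viability/growth was estimated with the sulforhodamine B protein assay. Growth inhibition (I%) was recorded at 100, 10, 1, 0.1 and 0.01 micromolar. Percent growth is relative to untreated control cells, and negative values indicate cell kill.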

NCI-H23 [2] = assay: Cytotoxicity against human NCI-H23 cells at 10^-5 M after 48 hrs by SRB assay; conditions: NCI-H23, 48 h, read-out: GI; procedure, shortened: as §2
MDA-MB-435 = assay: Cytotoxicity against human MDA-MB-435 cells at 10^-5 M after 48 hrs by SRB assay; conditions: MDA-MB-435, 48 h, read-out: GI; procedure, shortened: as §2
UACC-62 = assay: Cytotoxicity against human UACC62 cells at 10^-6 M after 48 hrs by SRB assay; conditions: UACC-62, 48 h, read-out: GI
MOLT-4 = assay: Cytotoxicity against human MOLT4 cells at 10^-6 M after 48 hrs by SRB assay; conditions: MOLT-4, 48 h, read-out: GI; procedure, shortened: as §2
[3] = Cytotoxicity against human UACC257 cells at 10^-5 M after 48 hrs by SRB assay; conditions: UACC-257, 48 h, read-out: GI
SNB-19 = assay: Cytotoxicity against human SNB19 cells at 10^-5 M after 48 hrs by SRB assay; conditions: SNB-19, 48 h, read-out: GI
SK-MEL-28 = assay: Cytotoxicity against human SK-MEL-28 cells at 10^-5 M after 48 hrs by SRB assay; conditions: SK-MEL-28, 48 h, read-out: GI
Procedure, shortened: (§3)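 Second-stage screen in the 60-cell-line human tumor panel at NCI, over a 5-log range (100, 10, 1, 0.1, 0.01 micromolar). Cells were exposed to drug for 48 h and growth was estimated with a sulforhodamine B protein stain. The value is percent growth inhibition at each concentration.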

HOP-62 = assay: Cytotoxicity against human HOP62 cells at 10^-5 M after 48 hrs by SRB assay; conditions: HOP-62, 48 h, read-out: GI; procedure, shortened: as §1
MDA-MB-231 = assay: Cytotoxicity against human MDA-MB-231 cells at 10^-6 M after 48 hrs by SRB assay; conditions: MDA-MB-231, 48 h, read-out: GI; procedure, shortened: as §2
RXF 393 = assay: Cytotoxicity against human RXF393 cells at 10^-6 M after 48 hrs by SRB assay; conditions: RXF 393, 48 h, read-out: GI; procedure, shortened: as §3
[4] = Cytotoxicity against human OVCAR4 cells at 10^-5 M after 48 hrs by SRB assay; conditions: OVCAR-4, 48 h, read-out: GI; procedure, shortened: as §3
SN12C = assay: Cytotoxicity against human SN12C cells at 10^-5 M after 48 hrs by SRB assay; conditions: read-out: GI
SF-539 = assay: Cytotoxicity against human SF539 cells at 10^-5 M after 48 hrs by SRB assay; conditions: SF-539, 48 h, read-out: GI; procedure, shortened: as §3
SNB-75 = assay: Cytotoxicity against human SNB75 cells at 10^-5 M after 48 hrs by SRB assay; conditions: SNB-75, 48 h, read-out: GI
SK-MEL-5 = assay: Cytotoxicity against human SK-MEL-5 cells at 10^-5 M after 48 hrs by SRB assay; conditions: SK-MEL-5, 48 h, read-out: GI; procedure, shortened: as §3
U-251 = assay: Cytotoxicity against human U251 cells at 10^-5 M after 48 hrs by SRB assay; conditions: U-251, 48 h, read-out: GI
[5] = Cytotoxicity against human OVCAR4 cells at 10^-6 M after 48 hrs by SRB assay; conditions: OVCAR-4, 48 h, read-out: GI; procedure, shortened: as §3
ACHN = assay: Cytotoxicity against human ACHN cells at 10^-5 M after 48 hrs by SRB assay; conditions: read-out: GI; procedure, shortened: as §1
NCI-H226 = assay: Cytotoxicity against human NCI-H226 cells at 10^-5 M after 48 hrs by SRB assay; conditions: NCI-H226, 48 h, read-out: GI; procedure, shortened: as §2
SW-620 = assay: Cytotoxicity against human SW620 cells at 10^-5 M after 48 hrs by SRB assay; conditions: SW-620, 48 h, read-out: GI
KM12 = assay: Cytotoxicity against human KM12 cells at 10^-6 M after 48 hrs by SRB assay; conditions: KM12, 48 h, read-out: GI; procedure, shortened: as §2
IGROV-1 = assay: Cytotoxicity against human IGROV1 cells at 10^-5 M after 48 hrs by SRB assay; conditions: IGROV-1, 48 h, read-out: GI; procedure, shortened: as §2
A549 = assay: Cytotoxicity against human A549 cells at 10^-5 M after 48 hrs by SRB assay; conditions: A549, 48 h, read-out: GI; procedure, shortened: as §1
SK-MEL-2 = assay: Cytotoxicity against human SK-MEL-2 cells at 10^-5 M after 48 hrs by SRB assay; conditions: SK-MEL-2, 48 h, read-out: GI; procedure, shortened: as §3
TK-10 = assay: Cytotoxicity against human TK10 cells at 10^-6 M after 48 hrs by SRB assay; conditions: TK-10, 48 h, read-out: GI
BT-549 = assay: Cytotoxicity against human BT549 cells at 10^-6 M after 48 hrs by SRB assay; conditions: BT-549, 48 h, read-out: GI; procedure, shortened: as §1
RPMI-8226 [6] = assay: Cytotoxicity against human RPMI8226 cells at 10^-5 M after 48 hrs by SRB assay; conditions: RPMI-8226, 48 h, read-out: GI; procedure, shortened: as §3
T47D = assay: Cytotoxicity against human T47D cells at 10^-6 M after 48 hrs by SRB assay; conditions: read-out: GI
PC-3 = assay: Cytotoxicity against human PC3 cells at 10^-6 M after 48 hrs by SRB assay; conditions: PC-3, 48 h, read-out: GI; procedure, shortened: as §3
LOX IMVI = assay: Cytotoxicity against human LOXIMVI cells at 10^-5 M after 48 hrs by SRB assay; conditions: read-out: GI; procedure, shortened: as §2
HL-60(TB) = assay: Cytotoxicity against human HL-60(TB) cells at 10^-6 M after 48 hrs by SRB assay; conditions: HL-60, 48 h, read-out: GI
Procedure, shortened: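 NCI 60-human-tumour-cell-line screen run over a 5-log dose range (100, 10, 1, 0.1 and 0.01 µM). Cells were exposed to drug for 48 h. Growth was estimated by sulforhodamine B protein staining. Values are percent growth inhibition at each concentration, relative to untreated control cells.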

RPMI-8226 [7] = assay: Cytotoxicity against human RPMI8226 cells at 10^-6 M after 48 hrs by SRB assay; conditions: RPMI-8226, 48 h, read-out: GI; procedure, shortened: as §3

| SMILES | inhibition of growth at 1 µM (A498) [%] | inhibition of growth at 10 µM (COLO 205) [%] | inhibition of growth at 1 µM (NCI-H23 [1]) [%] | inhibition of growth at 10 µM (NCI-H23 [2]) [%] | inhibition of growth at 10 µM (MDA-MB-435) [%] | inhibition of growth at 1 µM (UACC-62) [%] | inhibition of growth at 1 µM (MOLT-4) [%] | inhibition of growth at 10 µM [3] [%] | inhibition of growth at 10 µM (SNB-19) [%] | inhibition of growth at 10 µM (SK-MEL-28) [%] | inhibition of growth at 10 µM (HOP-62) [%] | inhibition of growth at 1 µM (MDA-MB-231) [%] | inhibition of growth at 1 µM (RXF 393) [%] | inhibition of growth at 10 µM [4] [%] | inhibition of growth at 10 µM (SN12C) [%] | inhibition of growth at 10 µM (SF-539) [%] | inhibition of growth at 10 µM (SNB-75) [%] | inhibition of growth at 10 µM (SK-MEL-5) [%] | inhibition of growth at 10 µM (U-251) [%] | inhibition of growth at 1 µM [5] [%] | other results |
| --- | --- | --- | --- | --- | --- | --- | --- | --- | --- | --- | --- | --- | --- | --- | --- | --- | --- | --- | --- | --- | --- |
| CCN(Cc1nc2cc(C(F)(F)F)ccc2nc1-c1ccccc1)c1ccc(OC)c(OC)c1 | 26 | < 40 | 14 | 34 | 14 | < 40 | < 40 | 146 | < 40 | < 40 | 18 | < 40 | 57 | < 40 | 21 | 18 | < 40 | 17 | 62 | < 40 | inhibition of growth at 10 µM (ACHN): 25%; inhibition of growth at 10 µM (NCI-H226): 32%; inhibition of growth at 10 µM (SW-620): 18%; inhibition of growth at 1 µM (KM12): < 40%; inhibition of growth at 10 µM (IGROV-1): 13%; inhibition of growth at 10 µM (A549): 79%; inhibition of growth at 10 µM (SK-MEL-2): 15%; inhibition of growth at 1 µM (TK-10): < 40%; inhibition of growth at 1 µM (BT-549): < 40%; inhibition of growth at 10 µM (RPMI-8226 [6]): 97%; inhibition of growth at 1 µM (T47D): < 40%; inhibition of growth at 1 µM (PC-3): 13%; inhibition of growth at 10 µM (LOX IMVI): 23%; inhibition of growth at 1 µM (HL-60(TB)): < 40%; inhibition of growth at 1 µM (RPMI-8226 [7]): < 40% |
| C#CCN(Cc1nc2cc(C(F)(F)F)ccc2nc1-c1ccccc1)c1ccc(C)cc1 | < 40 | 164 | < 40 | 92 | 147 | < 40 | 67 | < 40 | 92 | 71 | 71 | < 40 | < 40 | 63 | 80 | 49 | 118 | 99 | 85 | < 40 | inhibition of growth at 10 µM (ACHN): 95%; inhibition of growth at 10 µM (NCI-H226): 91%; inhibition of growth at 10 µM (SW-620): 82%; inhibition of growth at 1 µM (KM12): < 40%; inhibition of growth at 10 µM (IGROV-1): 63%; inhibition of growth at 10 µM (A549): 55%; inhibition of growth at 10 µM (SK-MEL-2): 72%; inhibition of growth at 1 µM (TK-10): < 40%; inhibition of growth at 1 µM (BT-549): < 40%; inhibition of growth at 10 µM (RPMI-8226 [6]): < 40%; inhibition of growth at 1 µM (T47D): 90%; inhibition of growth at 1 µM (PC-3): < 40%; inhibition of growth at 10 µM (LOX IMVI): 54%; inhibition of growth at 1 µM (HL-60(TB)): 66%; inhibition of growth at 1 µM (RPMI-8226 [7]): < 40% |
